Measured values as given in ChEMBL document CHEMBL2086288, “Synthesis, antimicrobial and cytotoxicity study of 1,3-disubstituted-1H-naphtho[1,2-e][1,3]oxazines” (2012).

Legend:
Assay type in all cases: functional
[1] = system: Staphylococcus aureus; test: Antibacterial activity against Staphylococcus aureus MTCC 2901 after 24 hrs by tube dilution method
[2] = system: Bacillus subtilis; test: Antibacterial activity against Bacillus subtilis MTCC 2063 after 24 hrs by tube dilution method
[3] = system: Escherichia coli; test: Antibacterial activity against Escherichia coli MTCC 1652 after 24 hrs by tube dilution method
[4] = system: Candida albicans; test: Antifungal activity against Candida albicans MTCC 227 after 48 hrs by tube dilution method
[5] = system: Aspergillus niger; test: Antifungal activity against Aspergillus niger MTCC 8184 after 7 days by tube dilution method
Summary of the method: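 Tube (serial) dilution MIC in Sabouraud dextrose broth I.P., 25 °C for 7 days. Results are recorded as MIC and reported as pMIC in mM.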

[6] = system: MCF7; test: Growth inhibition of human MCF7 cells at 50 uM after 48 hrs by MTT assay; details: MCF7, 48 h, read-out: GI
Summary of the method: (§1)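 Cells from ECACC are kept in RPMI-1640 with 10% FCS and 1% penicillin at 37 °C in 5% CO2. They are seeded at 3×10^3 cells/well and dosed after 24 h from filter-sterilized DMSO stocks, then treated for 48 h. MTT (2.5 mg/mL in PBS) is added, formazan is dissolved in DMSO, and A570 is read. Viability is given as % of untreated.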

[7] = system: MCF7; test: Growth inhibition of human MCF7 cells at 10 uM after 48 hrs by MTT assay; details: MCF7, 48 h, read-out: GI; summary of the method: as §1
[8] = system: A549; test: Growth inhibition of human A549 cells at 50 uM after 48 hrs by MTT assay; details: A549, 48 h, read-out: GI; summary of the method: as §1
[9] = system: A549; test: Growth inhibition of human A549 cells at 10 uM after 48 hrs by MTT assay; details: A549, 48 h, read-out: GI; summary of the method: as §1
[10] = system: HCT-116; test: Growth inhibition of human HCT116 cells at 50 uM after 48 hrs by MTT assay; details: HCT-116, 48 h, read-out: GI; summary of the method: as §1
[11] = system: HCT-116; test: Growth inhibition of human HCT116 cells at 10 uM after 48 hrs by MTT assay; details: HCT-116, 48 h, read-out: GI; summary of the method: as §1
[12] = system: PC-3; test: Growth inhibition of human PC3 cells at 50 uM after 48 hrs by MTT assay; details: PC-3, 48 h, read-out: GI; summary of the method: as §1
[13] = system: PC-3; test: Growth inhibition of human PC3 cells at 10 uM after 48 hrs by MTT assay; details: PC-3, 48 h, read-out: GI; summary of the method: as §1

| Structure (SMILES) | -logMIC [1] | -logMIC [2] | -logMIC [3] | -logMIC [4] | -logMIC [5] | inhibition of growth at 50 µM [6] | inhibition of growth at 10 µM [7] | inhibition of growth at 50 µM [8] | inhibition of growth at 10 µM [9] | inhibition of growth at 50 µM [10] | inhibition of growth at 10 µM [11] | inhibition of growth at 50 µM [12] | inhibition of growth at 10 µM [13] |
| --- | --- | --- | --- | --- | --- | --- | --- | --- | --- | --- | --- | --- | --- |
| Cc1ccc(C2=NC(c3ccccc3)c3c(ccc4ccccc34)O2)cc1 (configuration not stated) | 1.75 | 1.45 | 2.05 | 1.75 | 1.45 | 46% | 36% | 43% | 19% | 38% | 8% | 20% | 14% |
| Cc1ccc(C2N=C(c3ccccc3)Oc3ccc4ccccc4c32)cc1 (configuration not stated) | 1.45 | 1.75 | 2.35 | 1.75 | 1.45 | 32% | 17% | 37% | 17% | 8% | 2% | 3% | 1% |
| O=C(O)c1cn(C2CC2)c2cc(N3CCNCC3)c(F)cc2c1=O [CIPROFLOXACIN] | 2.61 | 2.61 | 2.61 | – | – | – | – | – | – | – | – | – | – |
| COc1ccc(C2=NC(c3ccc(C)cc3)c3c(ccc4ccccc34)O2)cc1 (configuration not stated) | 1.78 | 1.78 | 2.08 | 1.78 | 1.48 | 39% | 36% | 36% | 15% | 14% | 7% | 10% | 1% |
| Clc1ccc(C2=NC(c3ccc(Cl)cc3)c3c(ccc4ccccc34)O2)cc1 (configuration not stated) | 1.51 | 1.81 | 2.11 | 1.81 | 1.51 | 38% | 16% | 54% | 28% | 10% | 2% | 2% | 1% |
| COc1ccc(C2=NC(c3ccc(OC)cc3)c3c(ccc4ccccc34)O2)cc1 (configuration not stated) | 1.5 | 2.1 | 2.1 | 1.8 | 1.5 | 26% | 22% | 35% | 22% | 29% | 27% | 19% | 17% |
| COc1ccc(C2=NC(c3ccccc3)c3c(ccc4ccccc34)O2)cc1 (configuration not stated) | 1.77 | 1.77 | 2.37 | 1.77 | 1.47 | 42% | 37% | 43% | 19% | 14% | 8% | 23% | 19% |
| O=[N+]([O-])c1ccc(C2=NC(c3ccccc3)c3c(ccc4ccccc34)O2)cc1 (configuration not stated) | 1.78 | 1.78 | 1.78 | 1.78 | 1.48 | 42% | 34% | 43% | 17% | 14% | 4% | 8% | 6% |
| c1ccc(C2=NC(c3ccccc3)c3c(ccc4ccccc34)O2)cc1 (configuration not stated) | 1.43 | 2.03 | 2.33 | 1.73 | 1.43 | 37% | 26% | 36% | 19% | 22% | 5% | 16% | 1% |
| Cc1ccc(C2N=C(c3ccc(F)cc3)Oc3ccc4ccccc4c32)cc1 (configuration not stated) | 1.47 | 2.07 | 2.07 | 1.77 | 1.47 | 44% | 20% | 44% | 16% | 23% | 18% | 19% | 5% |
| Cc1ccc(C2N=C(c3ccc([N+](=O)[O-])cc3)Oc3ccc4ccccc4c32)cc1 (configuration not stated) | 1.8 | 1.8 | 1.8 | 1.8 | 1.5 | 40% | 35% | 41% | 13% | 21% | 7% | 12% | 8% |
| OC(Cn1cncn1)(Cn1cncn1)c1ccc(F)cc1F [FLUCONAZOLE] | – | – | – | 2.64 | 2.64 | – | – | – | – | – | – | – | – |
| Brc1ccc(C2=NC(c3ccccc3)c3c(ccc4ccccc34)O2)cc1 (configuration not stated) | 1.52 | 1.82 | 1.52 | 1.82 | 1.52 | 39% | 27% | 40% | 23% | 29% | 6% | 11% | 4% |
| Cc1ccc(C2N=C(c3ccc(Cl)cc3)Oc3ccc4ccccc4c32)cc1 (configuration not stated) | 1.49 | 1.79 | 0.88 | 1.79 | 1.49 | 37% | 21% | 28% | 16% | 6% | 3% | 13% | 8% |
| Cc1ccc(C2=NC(c3ccc(C)cc3)c3c(ccc4ccccc34)O2)cc1 (configuration not stated) | 1.46 | 2.07 | 1.46 | 1.76 | 1.46 | 37% | 30% | 36% | 17% | 24% | 19% | 5% | 1% |
| Cc1ccc(C2N=C(c3ccc(Br)cc3)Oc3ccc4ccccc4c32)cc1 (configuration not stated) | 1.83 | 1.83 | 1.83 | 1.83 | 1.53 | 33% | 26% | 32% | 13% | 10% | 2% | 2% | 0% |
